Measured values taken from ChEMBL document CHEMBL1142785, “Synthesis of novel curcumin mimics with asymmetrical units and their anti-angiogenic activity” (Bioorg Med Chem Lett, 2005).
Converted amounts (≈) assume the structure as drawn.

Legend:
[1] = Inhibitory concentration for cytotoxic activity against U87 cell line; type: functional, cell-based, U-87MG ATCC; conditions: Homo sapiens, U-87 MG
In short: (§1)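 […] cytotoxicity measured by MTT assay on B16, Vero, U87 and SiHa cells, run alongside HUVEC for selectivity comparison.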

Vero = experiment: Inhibitory concentration for cytotoxic activity against Vero cell line; type: functional, cell-based; conditions: Chlorocebus sabaeus; in short: as §1
SiHa = experiment: Inhibitory concentration for cytotoxic activity against SiHa cell line; type: functional, cell-based; conditions: Homo sapiens; in short: as §1
HUVEC [2] = experiment: Percentage tube formation inhibition against human umbilical vein endothelial cells(HUVEC) at a concentration of 10 ug/mL; type: functional
In short: (§2)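 HUVEC tube formation with test agent at 10, 5 or 2.5 µg/mL; total tube length per field quantified by image analysis and expressed as a percentage of the untreated control.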

HUVEC [3] = experiment: Inhibitory concentration against human umbilical vein endothelial cells(HUVEC) growth; type: functional, cell-based
In short: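 Human umbilical vein endothelial cell (HUVEC) proliferation assay; IC50 derived by nonlinear regression.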

HUVEC [4] = experiment: Percentage tube formation inhibition against human umbilical vein endothelial cells(HUVEC) at a concentration of 5 ug/mL; type: functional; in short: as §2
B16 = experiment: Inhibitory concentration for cytotoxic activity against B16 cell line; type: functional, cell-based; conditions: Mus musculus; in short: as §1
HUVEC [5] = experiment: Percentage tube formation inhibition against human umbilical vein endothelial cells(HUVEC) at a concentration of 2.5 ug/mL; type: functional; in short: as §2

Compound `COc1cc(/C=C/C(=O)c2cccc(NC(=O)c3ccccc3)c2)ccc1O` has an IC50 [1] of 8.82 µg/mL (≈ 23.6 µM), an IC50 (Vero) of 3.47 µg/mL (≈ 9.29 µM) and an IC50 (SiHa) of 4.57 µg/mL (≈ 12.2 µM). The inhibition at 10 µg/mL (HUVEC [2]) was 69%, the IC50 (HUVEC [3]) was 0.37 µg/mL (≈ 0.991 µM) and the inhibition at 5 µg/mL (HUVEC [4]) was 48%. The IC50 (B16) was 0.82 µg/mL (≈ 2.2 µM).

For `COc1cc(/C=C/C(=O)c2cccc(NC(=O)c3cccs3)c2)ccc1O`, the IC50 [1] was 14.7 µg/mL (≈ 38.7 µM), the IC50 (Vero) was 3.98 µg/mL (≈ 10.5 µM) and the IC50 (SiHa) was 6.57 µg/mL (≈ 17.3 µM). The inhibition at 10 µg/mL (HUVEC [2]) was 90%, the inhibition at 2.5 µg/mL (HUVEC [5]) was 71% and the IC50 (HUVEC [3]) was 0.38 µg/mL (≈ 1 µM). For the same compound, the inhibition at 5 µg/mL (HUVEC [4]) was 80% and the IC50 (B16) was 6.93 µg/mL (≈ 18.3 µM).

`COc1cc(/C=C/C(=O)c2cccc(NC(=O)c3ccc(Cl)cc3)c2)ccc1O` showed an IC50 [1] of over 50 µg/mL, an IC50 (Vero) of 3.82 µg/mL (≈ 9.37 µM) and an IC50 (SiHa) of 2.3 µg/mL (≈ 5.64 µM). It also gave an inhibition at 10 µg/mL (HUVEC [2]) of 66%, an IC50 (HUVEC [3]) of 0.76 µg/mL (≈ 1.86 µM) and an inhibition at 5 µg/mL (HUVEC [4]) of 42%. The IC50 (B16) was 0.59 µg/mL (≈ 1.45 µM).

In the case of `COC(=O)C(=O)Nc1cccc(C(=O)/C=C/c2ccc(O)c(OC)c2)c1`, the IC50 [1] is reported as 12.2 µg/mL (≈ 34.4 µM), the IC50 (Vero) is reported as 3.55 µg/mL (≈ 9.99 µM) and the IC50 (SiHa) is reported as 7.71 µg/mL (≈ 21.7 µM). The inhibition at 10 µg/mL (HUVEC [2]) was 43%, the IC50 (HUVEC [3]) was 1.5 µg/mL (≈ 4.22 µM) and the inhibition at 5 µg/mL (HUVEC [4]) was 20%. The IC50 (B16) was 4.41 µg/mL (≈ 12.4 µM).

Compound `CCCC(=O)Nc1cccc(C(=O)/C=C/c2ccc(O)c(OC)c2)c1` has an IC50 [1] of 5.56 µg/mL (≈ 16.4 µM), an IC50 (Vero) of 2.04 µg/mL (≈ 6.01 µM) and an IC50 (SiHa) of 3.94 µg/mL (≈ 11.6 µM). For the same compound, the inhibition at 10 µg/mL (HUVEC [2]) was 87%, the inhibition at 2.5 µg/mL (HUVEC [5]) was 40% and the IC50 (HUVEC [3]) was 1.27 µg/mL (≈ 3.74 µM). It also gave an inhibition at 5 µg/mL (HUVEC [4]) of 57% and an IC50 (B16) of 1.43 µg/mL (≈ 4.21 µM).

With `COc1cc(/C=C/C(=O)c2cccc(NC(=O)C(C)C)c2)ccc1O` the IC50 [1] was 8.31 µg/mL (≈ 24.5 µM), the IC50 (Vero) was 3.47 µg/mL (≈ 10.2 µM) and the IC50 (SiHa) was 5.96 µg/mL (≈ 17.6 µM). For the same compound, the inhibition at 10 µg/mL (HUVEC [2]) was 56%, the inhibition at 2.5 µg/mL (HUVEC [5]) was 11% and the IC50 (HUVEC [3]) was 1.44 µg/mL (≈ 4.24 µM). The inhibition at 5 µg/mL (HUVEC [4]) was 51% and the IC50 (B16) was 1.09 µg/mL (≈ 3.21 µM).

In the case of `COc1cc(/C=C/C(=O)c2cccc(NC(=O)c3c(Cl)cccc3Cl)c2)ccc1O`, the IC50 [1] is reported as 17.8 µg/mL (≈ 40.3 µM), the IC50 (Vero) is reported as 2.48 µg/mL (≈ 5.61 µM) and the IC50 (SiHa) is reported as 3.56 µg/mL (≈ 8.05 µM). It also gave an inhibition at 10 µg/mL (HUVEC [2]) of 99%, an inhibition at 2.5 µg/mL (HUVEC [5]) of 53% and an IC50 (HUVEC [3]) of 0.46 µg/mL (≈ 1.04 µM). For the same compound, the inhibition at 5 µg/mL (HUVEC [4]) was 88% and the IC50 (B16) was 1.58 µg/mL (≈ 3.57 µM).

Work on `COc1cc(/C=C/C(=O)c2cccc(N)c2)ccc1O` yielded an IC50 [1] of 7.71 µg/mL (≈ 28.6 µM), an IC50 (Vero) of 6.02 µg/mL (≈ 22.4 µM) and an IC50 (SiHa) of 12.3 µg/mL (≈ 45.8 µM). It also gave an inhibition at 10 µg/mL (HUVEC [2]) of 90%, an inhibition at 2.5 µg/mL (HUVEC [5]) of 20% and an IC50 (HUVEC [3]) of 2.87 µg/mL (≈ 10.7 µM). It also gave an inhibition at 5 µg/mL (HUVEC [4]) of 50% and an IC50 (B16) of 11.5 µg/mL (≈ 42.6 µM).

For `COc1cc(/C=C/C(=O)c2cccc(NC(=O)c3ccco3)c2)ccc1O`, the IC50 [1] was 6.65 µg/mL (≈ 18.3 µM), the IC50 (Vero) was 3.11 µg/mL (≈ 8.56 µM) and the IC50 (SiHa) was 0.76 µg/mL (≈ 2.09 µM). The inhibition at 10 µg/mL (HUVEC [2]) was 100%, the inhibition at 2.5 µg/mL (HUVEC [5]) was 61% and the IC50 (HUVEC [3]) was 0.38 µg/mL (≈ 1.05 µM). For the same compound, the inhibition at 5 µg/mL (HUVEC [4]) was 82% and the IC50 (B16) was 5.46 µg/mL (≈ 15 µM).

`COc1cc(/C=C/C(=O)c2cccc(NC(=O)c3ccc(Cl)cc3Cl)c2)ccc1O` showed an IC50 [1] of over 50 µg/mL, an IC50 (Vero) of 27.2 µg/mL (≈ 61.5 µM) and an IC50 (SiHa) of 34.4 µg/mL (≈ 77.8 µM). For the same compound, the inhibition at 10 µg/mL (HUVEC [2]) was 70%, the inhibition at 2.5 µg/mL (HUVEC [5]) was 29% and the IC50 (HUVEC [3]) was 0.4 µg/mL (≈ 0.904 µM). It also gave an inhibition at 5 µg/mL (HUVEC [4]) of 51% and an IC50 (B16) of 12.8 µg/mL (≈ 29 µM).

`COc1cc(/C=C/C(=O)c2cccc(NC(=O)c3ccc(Cl)c(Cl)c3)c2)ccc1O` gave an IC50 [1] of 29.5 µg/mL (≈ 66.6 µM), an IC50 (Vero) of over 50 µg/mL and an IC50 (SiHa) of 25.3 µg/mL (≈ 57.2 µM). It also gave an inhibition at 10 µg/mL (HUVEC [2]) of 45%, an IC50 (HUVEC [3]) of 2.97 µg/mL (≈ 6.71 µM) and an inhibition at 5 µg/mL (HUVEC [4]) of 5%. It also gave an IC50 (B16) of 3.88 µg/mL (≈ 8.77 µM).

Compound `COc1cc(/C=C/C(=O)c2cccc(NC(=O)c3cc(Cl)cc(Cl)c3)c2)ccc1O` has an IC50 [1] of over 50 µg/mL, an IC50 (Vero) of over 50 µg/mL and an IC50 (SiHa) of 17.7 µg/mL (≈ 40 µM). For the same compound, the inhibition at 10 µg/mL (HUVEC [2]) was 58%, the inhibition at 2.5 µg/mL (HUVEC [5]) was 15% and the IC50 (HUVEC [3]) was 0.75 µg/mL (≈ 1.7 µM). For the same compound, the inhibition at 5 µg/mL (HUVEC [4]) was 51% and the IC50 (B16) was 4.83 µg/mL (≈ 10.9 µM).

For `COc1cc(/C=C/C(=O)c2cccc(NC(C)=O)c2)ccc1O`, the IC50 [1] was over 50 µg/mL, the IC50 (Vero) was 14.5 µg/mL (≈ 46.5 µM) and the IC50 (SiHa) was 15.8 µg/mL (≈ 50.6 µM). The inhibition at 10 µg/mL (HUVEC [2]) was 32%, the IC50 (HUVEC [3]) was 7.06 µg/mL (≈ 22.7 µM) and the inhibition at 5 µg/mL (HUVEC [4]) was 15%. The IC50 (B16) was 3.62 µg/mL (≈ 11.6 µM).

With `CCOC(=O)C(=O)Nc1cccc(C(=O)/C=C/c2ccc(O)c(OC)c2)c1` the IC50 [1] was over 50 µg/mL, the IC50 (Vero) was over 50 µg/mL and the IC50 (SiHa) was over 50 µg/mL. The inhibition at 10 µg/mL (HUVEC [2]) was 66%, the IC50 (HUVEC [3]) was 13.3 µg/mL (≈ 36 µM) and the inhibition at 5 µg/mL (HUVEC [4]) was 45%. It also gave an IC50 (B16) of 7.03 µg/mL (≈ 19 µM).

With `COc1cc(/C=C/C(=O)CC(=O)/C=C/c2ccc(O)c(OC)c2)ccc1O` [CURCUMIN] the IC50 (HUVEC [3]) was 10.8 µg/mL (≈ 29.4 µM).
